Experimental data: ChEMBL document CHEMBL1135218, “Structure-based design, synthesis, and biological evaluation of irreversible human rhinovirus 3C protease inhibitors. Part 7: structure-activity studies of bicyclic 2-pyridone-containing peptidomimetics” (Bioorg Med Chem Lett, 2002)

Assays:
[1] = system: HeLa; assay: (§1) Tested for antirhinoviral activity of compound against HRV 2 infected H1HeLa cells; Cytotoxicity at > 10 uM; format: functional, cell-based; details: Homo sapiens
[2] = system: HeLa; assay: (§2) Tested for antirhinoviral activity of compound against HRV 39 infected H1HeLa cells; Cytotoxicity at > 10 uM; format: functional; details: Homo sapiens
[3] = system: HeLa; assay: (§3) Tested for antirhinoviral activity of compound against HRV 10 infected H1HeLa cells; Cytotoxicity at > 10 uM; format: functional; details: Homo sapiens
[4] = system: HeLa; assay: (§4) Tested for antirhinoviral activity of compound against HRV 25 infected H1HeLa cells; Cytotoxicity at > 10 uM; format: functional, cell-based; details: Homo sapiens
[5] = system: HeLa; assay: (§5) Tested for antirhinoviral activity of compound against HRV 3 infected H1HeLa cells; Cytotoxicity at > 10 uM; format: functional, cell-based; details: Homo sapiens
[6] = system: HeLa; assay: Compound was tested for the antirhinoviral activity against human rhinovirus (HRV-14) infected H1HeLa cells; format: functional, cell-based
[7] = system: HeLa; assay: as §2; format: functional, cell-based; details: Homo sapiens
[8] = system: HeLa; assay: as §4; format: functional; details: Homo sapiens
[9] = system: HeLa; assay: Tested for antirhinoviral activity of compound against HRV 9 infected H1HeLa cells; format: functional, cell-based; details: Homo sapiens
[10] = system: HeLa; assay: (§6) Tested for antirhinoviral activity of compound against HRV 16 infected H1HeLa cells; Cytotoxicity at > 10 uM; format: functional, cell-based; details: Homo sapiens
[11] = system: HeLa; assay: (§7) Tested for antirhinoviral activity of compound against HRV 87 infected H1HeLa cells; Cytotoxicity at > 10 uM; format: functional, cell-based; details: Homo sapiens
[12] = system: HeLa; assay: Tested for antirhinoviral activity of compound against HRV 9 infected H1HeLa cells; Cytotoxicity at > 10 uM; format: functional; details: Homo sapiens
[13] = system: HeLa; assay: as §6; format: functional; details: Homo sapiens
[14] = system: HeLa; assay: as §7; format: functional; details: Homo sapiens
[15] = system: HeLa; assay: as §1; format: functional; details: Homo sapiens
[16] = system: HeLa; assay: as §5; format: functional; details: Homo sapiens
[17] = system: HeLa; assay: (§8) Tested for antirhinoviral activity of compound against HRV 14 infected H1HeLa cells; Cytotoxicity at > 10 uM; format: functional; details: Homo sapiens
[18] = system: HeLa; assay: Cytotoxic concentration against uninfected H1HeLa cell line; format: functional; details: Homo sapiens
[19] = system: HeLa; assay: as §3; format: functional, cell-based; details: Homo sapiens
[20] = system: HeLa; assay: as §8; format: functional, cell-based; details: Homo sapiens
[21] = target: T1, Human rhinovirus A protease (Human rhinovirus sp.) (UniProt Q4U254); assay: The compound was tested for the inhibitory activity against human rhinovirus-14 3C Protease
T1 sequence (whole entry): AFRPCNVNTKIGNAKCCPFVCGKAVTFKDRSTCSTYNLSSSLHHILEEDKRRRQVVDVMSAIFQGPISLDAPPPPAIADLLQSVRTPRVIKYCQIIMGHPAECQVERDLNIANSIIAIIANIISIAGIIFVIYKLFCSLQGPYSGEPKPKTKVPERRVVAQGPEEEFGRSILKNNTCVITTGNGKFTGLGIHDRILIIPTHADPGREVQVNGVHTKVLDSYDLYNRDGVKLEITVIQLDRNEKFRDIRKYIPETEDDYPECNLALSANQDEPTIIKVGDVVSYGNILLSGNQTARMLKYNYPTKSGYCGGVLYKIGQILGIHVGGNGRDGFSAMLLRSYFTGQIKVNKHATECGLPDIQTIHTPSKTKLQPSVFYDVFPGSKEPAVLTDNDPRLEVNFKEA
In short: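 HRV-14 3C protease was exposed to the irreversible inhibitor. Inactivation was expressed as the second-order rate constant kobs/[I] in M-1 s-1.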

With `CCOC(=O)/C=C/[C@H](C[C@@H]1CCNC1=O)NC(=O)[C@@H]1CCc2ccc(NC(=O)c3cc(C)on3)c(=O)n21` as the molecule, how does the EC50 [1] read?
The EC50 was 37 nM.

What about the EC90 [2] of the same molecule?
Its EC90 is 152 nM.

And the EC90 [3]?
The EC90 was 175 nM.

And the EC50 [4]?
Its EC50 is 162 nM.

What about the EC50 [5] of the same molecule?
Its EC50 is 43 nM.

What about the EC50 [6] of the same molecule?
Its EC50 is 162 nM.

What about the EC50 [7] of the same molecule?
The EC50 was 16 nM.

And the EC90 [8]?
Its EC90 is 616 nM.

What about the EC50 [9] of the same molecule?
Its EC50 is 121 nM.

What about the EC50 [10] of the same molecule?
Its EC50 is 72 nM.

What about the EC50 [11] of the same molecule?
The EC50 was 58 nM.

What about the EC90 [12] of the same molecule?
Its EC90 is 257 nM.

And the EC90 [13]?
Its EC90 is 303 nM.

What about the EC90 [14] of the same molecule?
The EC90 was 110 nM.

What about the EC90 [15] of the same molecule?
The EC90 was 119 nM.

What about the EC90 [16] of the same molecule?
Its EC90 is 133 nM.

What about the EC90 [17] of the same molecule?
Its EC90 is 298 nM.

What about the CC50 [18] of the same molecule?
Its CC50 is greater than 10000 nM.

What about the EC50 [19] of the same molecule?
Its EC50 is 41 nM.

What about the EC50 [20] of the same molecule?
The EC50 was 162 nM.

And the K obs / 1 [21]?
Its K obs / 1 is 177000 M⁻¹ s⁻¹.

Which results are given for `CCOC(=O)/C=C/[C@H](CCC(N)=O)NC(=O)[C@@H]1CS[C@H]2CC[C@H](NC(=O)OCc3ccccc3)C(=O)N21`?
EC50 [6]: > 10000 nM; CC50 [18]: > 10000 nM; K obs / 1 [21]: 26 M⁻¹ s⁻¹

Which results are given for `CCOC(=O)/C=C/[C@H](CCC(N)=O)NC(=O)Cn1cccc(NC(=O)OCc2ccccc2)c1=O`?
EC50 [6]: > 10000 nM; CC50 [18]: > 10000 nM; K obs / 1 [21]: 348 M⁻¹ s⁻¹

Which EC50 [6] does the source give for `CCOC(=O)/C=C/[C@H](CCC(N)=O)NC(=O)[C@@H]1CCc2ccc(NC(=O)OCc3ccccc3)c(=O)n21` here?
Its EC50 is 9000 nM.

And the CC50 [18]?
The CC50 was greater than 100000 nM.

What about the K obs / 1 [21] of the same molecule?
The K obs / 1 was 4540 M⁻¹ s⁻¹.

Which results are given for `CCOC(=O)/C=C/[C@H](CCC(N)=O)NC(=O)[C@H](Cc1ccccc1)n1cccc(NC(=O)OCc2ccccc2)c1=O`?
EC50 [6]: 33 nM; CC50 [18]: 50000 nM; K obs / 1 [21]: 114000 M⁻¹ s⁻¹
